Data on one compound can be found in ChEMBL document CHEMBL1687827, “Profiling the Aspergillus fumigatus proteome in response to caspofungin” (2011).

The source made the active and inactive calls. The rule behind the calls is not given here.

The subject of assay [1] is Aspergillus fumigatus. Put plainly: Induction of change in cytosolic small ribosomal subunit S15, putative protein level in iTRAQ114 labelled cell wall fraction of drug-susceptible Aspergillus fumigatus KU80 delta-akuB at 0.12 ug/ml after 24 hrs in YPD medium by MS (MS/MS) analysis relative to control. The class given is functional. In a few lines: (§1)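 Conidia at 1 × 10⁵/ml grown shaking at 37°C in YPD with or without 0.12 μg/ml caspofungin; mycelia filtered at 24 or 48 h. Secreted fraction taken from the filtrate; cell wall/plasma membrane pellet recovered after French-press lysis and a 5,000 × g spin. Proteins trypsin-digested and iTRAQ-labelled, drug vs no-drug channels at each time, then 2D LC-MS/MS. Protein ratio is the median of ratios from uniquely assigned peptides after median normalization.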

In assay [2] the test system is Aspergillus fumigatus. Nature of the assay: Induction of change in 60s ribosomal protein l2 gene expression in drug-susceptible Aspergillus fumigatus KU80 delta-akuB at 0.12 ug/ml after 24 hrs in YPD medium by microarray analysis relative to control. The class given is functional. In a few lines: (§2)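 Mycelia grown in YPD ± 0.12 μg/ml caspofungin (1 × 10⁵ conidia/ml, 37°C, shaking) and harvested at 24 or 48 h. Total RNA extracted, DNase-treated and quality-checked; 2 μg labelled per TIGR SOP M007 and hybridized to whole-genome arrays. Three independent experiments with dye flip (6 replicates); drug vs untreated fold change.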

For assay [3], the system named is Aspergillus fumigatus. Put plainly: Induction of change in ribosomal protein L35, putative protein level in iTRAQ114 labelled secreted fraction of drug-susceptible Aspergillus fumigatus KU80 delta-akuB at 0.12 ug/ml after 24 hrs in YPD medium by MS (MS/MS) analysis relative to control. The class given is functional. In a few lines:
(§3)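 Conidia (1 × 10⁵/ml) grown in YPD, 37°C, 225 rpm, ± 0.12 μg/ml caspofungin; filtrate taken as secreted fraction, French-press lysate 5,000 × g pellet as cell wall/plasma membrane. Trypsin digests 8-plex iTRAQ-labelled (drug-free channels as references), pooled, 2D-chromatography, MS/MS. Median-normalized; protein ratio = median of unique-peptide ratios, log2 normalized.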

Assay [4] relates to Aspergillus fumigatus. Put plainly: Induction of change in 60s ribosomal protein yl17-b protein level in iTRAQ114 labelled secreted fraction of drug-susceptible Aspergillus fumigatus KU80 delta-akuB at 0.12 ug/ml after 24 hrs in YPD medium by MS (MS/MS) analysis relative to control. The class given is functional. In a few lines:
as §1

Assay [5] deals with Aspergillus fumigatus. Nature of the assay: Induction of change in ribosomal protein L26 protein level in iTRAQ-116 labelled secreted fraction of drug-resistant Aspergillus fumigatus EMFR-S678P at 0.12 ug/ml after 48 hrs in YPD medium by MS (MS/MS) analysis relative to control. The class given is functional, organism-based. In a few lines:
(§4)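 Conidia at 1 × 10⁵/ml were grown at 37°C, shaking at 225 rpm, in YPD with or without 0.12 μg/ml caspofungin for 24 or 48 h. The culture filtrate was kept as the secreted fraction. Mycelia were lysed by French press in HEPES/glycerol/EDTA/PMSF/DTT buffer, and the 5,000 × g pellet was washed to give CW/PM. Proteins were reduced, alkylated and trypsin-digested at 37°C overnight, then iTRAQ-labelled and run by 2D LC-MS/MS. Ratios are the median of unique-peptide ratios, median-normalized, versus the no-drug control.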

Assay [6] deals with Aspergillus fumigatus. Nature of the assay: Induction of change in pyruvate decarboxylase PdcA, putative protein level in iTRAQ-118 labelled cell wall fraction of drug-resistant Aspergillus fumigatus EMFR-S678P at 0.12 ug/ml after 24 hrs in YPD medium by MS (MS/MS) analysis relative to control. The class given is functional, organism-based. In a few lines: as §4
Assay [7] deals with Aspergillus fumigatus. Put plainly: Induction of change in 60s ribosomal protein yl17-b gene expression in drug-susceptible Aspergillus fumigatus KU80 delta-akuB at 0.12 ug/ml after 24 hrs in YPD medium by microarray analysis relative to control. The class given is functional. In a few lines:
as §2

Assay [8] concerns Aspergillus fumigatus. Put plainly: Induction of change in ribosomal protein S9 protein level in iTRAQ114 labelled secreted fraction of drug-susceptible Aspergillus fumigatus KU80 delta-akuB at 0.12 ug/ml after 24 hrs in YPD medium by MS (MS/MS) analysis relative to control. The class given is functional. In a few lines: as §3
The subject of assay [9] is Aspergillus fumigatus. Put plainly: Induction of change in 60s ribosomal protein L24, putative gene expression in drug-susceptible Aspergillus fumigatus KU80 delta-akuB at 0.12 ug/ml after 24 hrs in YPD medium by microarray analysis relative to control. The class given is functional. In a few lines: as §2
The subject of assay [10] is Aspergillus fumigatus. Nature of the assay: Induction of change in glucosamine-fructose-6-phosphate aminotransferase protein level in iTRAQ-118 labelled cell wall fraction of drug-resistant Aspergillus fumigatus EMFR-S678P at 0.12 ug/ml after 48 hrs in YPD medium by MS (MS/MS) analysis relative to control. The class given is functional. In a few lines:
as §4

Assay [11] has as its system Aspergillus fumigatus. Put plainly: Induction of change in GNAT family acetyltransferase, putative protein level in iTRAQ-116 labelled secreted fraction of drug-resistant Aspergillus fumigatus EMFR-S678P at 0.12 ug/ml after 48 hrs in YPD medium by MS (MS/MS) analysis relative to control. The class given is functional. In a few lines:
as §4

In assay [12] the test system is Aspergillus fumigatus. Put plainly: Induction of change in sur7 protein, putative gene expression in drug-susceptible Aspergillus fumigatus KU80 delta-akuB at 0.12 ug/ml after 24 hrs in YPD medium by microarray analysis relative to control. The class given is functional. In a few lines: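 Mycelia grown from 1 × 10⁵ conidia/ml in YPD at 37°C, 225 rpm, with or without 0.12 μg/ml caspofungin. Total RNA extracted, DNase-treated; 2 μg labelled per TIGR SOP M007 for whole-genome array hybridization. Three independent experiments with dye flip (6 replicates); >2-fold change deemed significant.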

With `CC[C@H](C)C[C@H](C)CCCCCCCCC(=O)N[C@H]1C[C@@H](O)[C@@H](NCCN)NC(=O)[C@@H]2[C@@H](O)CCN2C(=O)[C@H]([C@H](O)CCN)NC(=O)[C@H]([C@H](O)[C@@H](O)c2ccc(O)cc2)NC(=O)[C@@H]2C[C@@H](O)CN2C(=O)[C@H]([C@@H](C)O)NC1=O` [CASPOFUNGIN], the “fold change (FC)” value in the assay on Aspergillus fumigatus [1] was 1.9; with Aspergillus fumigatus [2], 3.9; in the assay with Aspergillus fumigatus [3] it was 1.4; with Aspergillus fumigatus [4], -1; in the assay with Aspergillus fumigatus [7], 3.5; in the assay with Aspergillus fumigatus [8] it was 1.1. Also, the “fold change (FC)” value is reported as 3.5 in the assay on Aspergillus fumigatus [9], -1.07 in the assay with Aspergillus fumigatus [10], -1.07 with Aspergillus fumigatus [11] and -5.2 in the assay with Aspergillus fumigatus [12]. Further, the outcome in the assay with Aspergillus fumigatus [5] and with Aspergillus fumigatus [6] was inactive.
